Seven compounds from ChEMBL document CHEMBL3994627, “Positional isomers of bispyridine benzene derivatives induce efficacy changes on mGlu5 negative allosteric modulation” (Eur J Med Chem, 2017) can be followed below.

Test [1] deals with Metabotropic glutamate receptor 5 (Rattus norvegicus, UniProt P31424). In words: Negative allosteric modulation of rat N-terminal HA-tagged mGlu5 receptor expressed in HEK293 cells co-expressing N-terminal HA-tagged EAAC1 assessed as inhibition of quisqualate-induced inositol phosphate accumulation after 30 mins by HTRF assay. The format is functional, cell-based. In short, it runs like this: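 Rat mGlu5 (N-terminal HA tag) and EAAC1 were co-transfected into HEK293 cells by electroporation and seeded at 1.5 × 10^5 cells/well. Medium was changed to glutamate-free DMEM at least 4 h before the run. Next day, cells got 100 nM quisqualate plus compound for 30 min at 37°C, 5% CO2, then were washed once. IP accumulation was read by IP-One HTRF. Dose-response used ≥3 independent replicates.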
Sequence of Metabotropic glutamate receptor 5 (Rattus norvegicus, UniProt P31424) (P31424 whole entry): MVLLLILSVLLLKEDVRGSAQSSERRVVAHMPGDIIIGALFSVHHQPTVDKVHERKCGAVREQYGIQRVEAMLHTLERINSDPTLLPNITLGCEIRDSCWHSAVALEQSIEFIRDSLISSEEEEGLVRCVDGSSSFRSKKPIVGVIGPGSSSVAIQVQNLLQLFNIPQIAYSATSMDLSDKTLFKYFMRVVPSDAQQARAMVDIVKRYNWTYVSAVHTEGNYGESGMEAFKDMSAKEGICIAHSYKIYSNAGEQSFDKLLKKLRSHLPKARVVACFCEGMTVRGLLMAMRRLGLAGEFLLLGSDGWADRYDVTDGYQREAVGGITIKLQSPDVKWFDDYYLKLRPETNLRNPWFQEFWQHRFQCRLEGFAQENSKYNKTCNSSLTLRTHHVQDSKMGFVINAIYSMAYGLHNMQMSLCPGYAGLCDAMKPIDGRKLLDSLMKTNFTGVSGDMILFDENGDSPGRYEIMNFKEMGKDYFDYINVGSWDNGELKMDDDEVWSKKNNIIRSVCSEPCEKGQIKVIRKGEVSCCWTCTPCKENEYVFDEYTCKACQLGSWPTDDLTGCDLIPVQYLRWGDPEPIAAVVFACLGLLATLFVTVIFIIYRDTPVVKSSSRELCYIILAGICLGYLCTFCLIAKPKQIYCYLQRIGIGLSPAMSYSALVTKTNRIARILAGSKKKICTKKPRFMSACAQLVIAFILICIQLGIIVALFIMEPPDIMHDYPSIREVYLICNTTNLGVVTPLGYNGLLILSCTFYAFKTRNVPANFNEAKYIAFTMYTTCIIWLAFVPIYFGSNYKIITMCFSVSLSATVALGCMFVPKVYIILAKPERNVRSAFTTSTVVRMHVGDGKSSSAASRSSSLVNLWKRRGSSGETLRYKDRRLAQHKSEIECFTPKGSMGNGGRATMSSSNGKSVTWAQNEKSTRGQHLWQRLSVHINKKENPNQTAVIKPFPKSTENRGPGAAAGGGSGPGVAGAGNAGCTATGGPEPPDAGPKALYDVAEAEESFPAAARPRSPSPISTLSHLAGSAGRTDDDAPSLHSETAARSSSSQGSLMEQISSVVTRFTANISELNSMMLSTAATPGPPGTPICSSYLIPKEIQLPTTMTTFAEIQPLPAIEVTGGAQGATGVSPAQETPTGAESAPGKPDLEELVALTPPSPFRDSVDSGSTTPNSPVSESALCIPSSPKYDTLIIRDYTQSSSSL
A general note: In TR-FRET formats the signal depends on donor and acceptor labels being close together.

Test [2] addresses Metabotropic glutamate receptor 5 (Rattus norvegicus) (UniProt P31424). Briefly: Negative allosteric modulation of rat N-terminal HA-tagged mGlu5 receptor expressed in HEK293 cells co-expressing N-terminal HA-tagged EAAC1 assessed as inhibition of quisqualate-induced inositol phosphate accumulation after 30 mins by HTRF assay relative to fenobam. It is filed as functional, cell-based. The method, boiled down: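 Dose-response was run in HEK293 cells expressing rat HA-mGlu5 and EAAC1, under 100 nM quisqualate with compound for 30 min at 37°C, in dark conditions. IP-One HTRF read-out. Efficacy was taken from the bottom of the dose-response curve and normalised between 0% and 100% of the fenobam response.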

The target is the same in test [3]. Briefly: Ratio of IC50 for negative allosteric modulation of rat N-terminal HA-tagged mGlu5 receptor expressed in HEK293 cells under dark condition to IC50 for negative allosteric modulation of rat N-terminal HA-tagged mGlu5 receptor expressed in HEK293 cells under violet light illumination. The format is cell-based. The method, boiled down:
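HEK293 cells expressing rat HA-mGlu5 and EAAC1 were stimulated with 100 nM quisqualate plus compound for 30 min at 37°C. Part of each plate was kept dark under foil; the rest was lit continuously at 380 nm from an LED plate. After a single wash, IP was measured by HTRF. Value is IC50 (dark) divided by IC50 (violet). Curves used ≥3 independent replicates.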

For test [4] the target is unchanged. In words: Negative allosteric modulation of rat N-terminal HA-tagged mGlu5 receptor expressed in HEK293 cells co-expressing N-terminal HA-tagged EAAC1 assessed as inhibition of quisqualate-induced inositol phosphate accumulation by measuring difference in efficacy between dark condition and violet light illumination after 30 mins by HTRF assay. The format is functional, cell-based. The arrangement: scale not given: the % may be the effect or the level left. The method, boiled down: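 Quisqualate (100 nM) and compound were applied for 30 min at 37°C to HEK293 cells expressing rat HA-mGlu5 and EAAC1. Wells sat over an LED plate 2–3 cm away: foil-covered wells stayed dark, the rest got continuous 380 nm light. Cells were washed once before lysis, then IP-One HTRF was read. Value is the efficacy difference (%), dark minus violet.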

Test [5] deals with Metabotropic glutamate receptor 5 (Homo sapiens, UniProt P41594). Briefly: Negative allosteric modulation of mGlu5 receptor (unknown origin).
Sequence of Metabotropic glutamate receptor 5 (Homo sapiens, UniProt P41594) (P41594 whole entry): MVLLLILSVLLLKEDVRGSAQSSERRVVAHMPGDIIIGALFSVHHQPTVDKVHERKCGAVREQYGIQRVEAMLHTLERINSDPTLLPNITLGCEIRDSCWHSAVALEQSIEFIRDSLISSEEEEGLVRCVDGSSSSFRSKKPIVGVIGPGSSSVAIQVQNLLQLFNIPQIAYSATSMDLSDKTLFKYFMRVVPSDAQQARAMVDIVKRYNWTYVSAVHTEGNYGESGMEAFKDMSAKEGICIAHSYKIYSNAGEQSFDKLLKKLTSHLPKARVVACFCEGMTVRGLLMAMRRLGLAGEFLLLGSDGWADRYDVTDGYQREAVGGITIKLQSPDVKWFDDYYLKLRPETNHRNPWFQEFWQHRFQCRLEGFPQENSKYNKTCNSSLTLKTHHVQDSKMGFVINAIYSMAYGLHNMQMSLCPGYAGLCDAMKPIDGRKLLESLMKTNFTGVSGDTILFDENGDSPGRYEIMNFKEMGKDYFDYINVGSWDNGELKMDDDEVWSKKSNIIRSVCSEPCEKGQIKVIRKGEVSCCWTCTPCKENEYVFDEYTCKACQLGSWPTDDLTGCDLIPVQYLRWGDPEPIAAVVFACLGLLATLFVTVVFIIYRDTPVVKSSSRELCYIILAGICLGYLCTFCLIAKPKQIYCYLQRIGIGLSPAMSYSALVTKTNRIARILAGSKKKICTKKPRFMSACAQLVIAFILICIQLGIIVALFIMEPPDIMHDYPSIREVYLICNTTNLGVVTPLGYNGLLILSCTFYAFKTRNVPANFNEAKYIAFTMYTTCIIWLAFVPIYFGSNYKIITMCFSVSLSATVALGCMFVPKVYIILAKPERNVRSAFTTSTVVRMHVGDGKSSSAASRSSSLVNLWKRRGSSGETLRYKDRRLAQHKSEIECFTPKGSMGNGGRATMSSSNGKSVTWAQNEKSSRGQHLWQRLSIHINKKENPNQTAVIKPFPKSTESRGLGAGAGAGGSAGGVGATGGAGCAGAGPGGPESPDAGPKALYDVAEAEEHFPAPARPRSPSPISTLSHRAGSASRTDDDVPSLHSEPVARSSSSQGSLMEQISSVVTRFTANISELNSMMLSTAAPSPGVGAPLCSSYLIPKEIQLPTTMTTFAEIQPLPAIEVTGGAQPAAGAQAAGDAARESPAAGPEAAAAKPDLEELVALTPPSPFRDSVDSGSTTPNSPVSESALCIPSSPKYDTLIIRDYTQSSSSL

Sequence of Metabotropic glutamate receptor 5 (Rattus norvegicus) (P31424 21-1203 limits assumed): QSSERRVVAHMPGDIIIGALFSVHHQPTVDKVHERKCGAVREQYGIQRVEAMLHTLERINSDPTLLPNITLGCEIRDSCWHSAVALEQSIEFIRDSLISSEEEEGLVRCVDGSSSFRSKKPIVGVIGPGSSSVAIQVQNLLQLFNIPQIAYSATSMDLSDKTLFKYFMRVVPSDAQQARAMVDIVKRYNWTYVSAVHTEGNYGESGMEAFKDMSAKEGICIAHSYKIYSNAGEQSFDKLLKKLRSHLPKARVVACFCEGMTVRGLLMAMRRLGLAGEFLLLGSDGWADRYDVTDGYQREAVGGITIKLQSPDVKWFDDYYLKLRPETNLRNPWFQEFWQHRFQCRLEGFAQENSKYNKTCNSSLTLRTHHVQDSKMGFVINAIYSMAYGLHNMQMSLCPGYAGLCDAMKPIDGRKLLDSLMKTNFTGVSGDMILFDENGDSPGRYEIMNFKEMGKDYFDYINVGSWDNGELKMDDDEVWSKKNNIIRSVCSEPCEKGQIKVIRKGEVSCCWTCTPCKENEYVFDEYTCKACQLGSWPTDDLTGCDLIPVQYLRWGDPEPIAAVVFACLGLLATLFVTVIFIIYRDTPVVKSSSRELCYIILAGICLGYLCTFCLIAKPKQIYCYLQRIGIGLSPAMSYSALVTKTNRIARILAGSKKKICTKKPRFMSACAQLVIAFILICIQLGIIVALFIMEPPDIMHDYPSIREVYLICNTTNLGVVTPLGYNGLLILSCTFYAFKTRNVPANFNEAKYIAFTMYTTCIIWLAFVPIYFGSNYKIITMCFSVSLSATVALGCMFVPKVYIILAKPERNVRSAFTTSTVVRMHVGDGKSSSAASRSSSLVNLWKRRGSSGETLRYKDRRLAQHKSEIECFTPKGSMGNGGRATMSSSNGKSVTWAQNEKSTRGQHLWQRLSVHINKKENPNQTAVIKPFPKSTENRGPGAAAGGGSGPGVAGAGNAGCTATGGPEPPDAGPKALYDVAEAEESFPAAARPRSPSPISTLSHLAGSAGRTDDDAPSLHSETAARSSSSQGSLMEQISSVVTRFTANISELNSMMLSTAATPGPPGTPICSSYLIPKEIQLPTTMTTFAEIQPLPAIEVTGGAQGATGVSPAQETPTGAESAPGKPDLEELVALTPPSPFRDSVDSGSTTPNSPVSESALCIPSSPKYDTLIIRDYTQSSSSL

As to `C(#Cc1ccccn1)c1cccc(C#Cc2ccccn2)c1`, the IC50 (usually the concentration needed to halve the response being measured) in test [1] was determined as 430 nM. The Efficacy in test [2] was determined as 114%.

For the compound `C(#Cc1ccccn1)c1cccc(/N=N/c2ccccn2)c1`, the IC50 in test [1] was found to be 960 nM. Also, in test [2], the Efficacy came out at 115%. Also, the Ratio IC50 in test [3] was determined as 1.3. The Activity in test [4] was found to be 9%.

With `C(#Cc1ccccn1)c1ccc(/N=N\c2ccccn2)cc1`, the 50% inhibitory concentration (IC50) in test [1] is 3090 nM. Further, the Efficacy in test [2] turned out to be 35%. Moreover, the Ratio IC50 in test [3] stood at 2.9. Besides, in test [4], the Activity was found to be 15%.

As to `c1ccc(/N=N/c2cccc(/N=N/c3ccccn3)c2)nc1`, the half-maximal inhibitory concentration (IC50) in test [1] worked out at 4920 nM. Further, the Efficacy in test [2] came out at 114%. The Ratio IC50 in test [3] stood at 2.2. Moreover, the Activity in test [4] turned out to be 15%.

Take `C(#Cc1ccccn1)c1ccc(C#Cc2ccccn2)cc1`: the half-maximal inhibitory concentration (IC50) in test [1] stood at 1210 nM. Further, in test [2], the Efficacy is 42%.

`c1ccc(/N=N/c2ccc(/N=N/c3ccccn3)cc2)nc1`: the concentration for half-maximal inhibition (IC50) in test [1] was determined as 6130 nM. Further, the Efficacy in test [2] was found to be 19%. Also, the Ratio IC50 in test [3] worked out at 1.2. The Activity in test [4] was -1%.

In test [5], `Cc1cc(C)c(N)c(C#Cc2cccc(F)c2)n1` [RASEGLURANT] yielded an IC50 of 17 nM.
